This note sets out measurements from ChEMBL document CHEMBL1137404, “Enzyme specific activation of benzoquinone ansamycin prodrugs using HuCC49DeltaCH2-beta-galactosidase conjugates” (J Med Chem, 2006).

pIC50: −log10 of the molar value. The source made the active and inactive calls. No cut-off for these calls is given here.

Test [1] has as its system LS174T. Description: Cytotoxicity against human LS174T cells in presence of HuCC49deltaCH2-beta galactosidase conjugate by MTS assay. Format: functional, cell-based. An outline of the steps:
(§1)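 LS174T cells (2,000−5,000/well) grown 24 h, then given 1 h with PBS, enzyme-only staining buffer or antibody-enzyme conjugate (2 units) and washed three to five times. Compound added at 0−25 μM for 72 h.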

Test [2] deals with LS174T. Description: Induction of Hsp90-mediated AKT degradation in human LS174T cells after 1 hr in presence of HuCC49deltaCH2-beta galactosidase conjugate by Western blotting. Format: functional. An outline of the steps:
(§2)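 LS174T cells at 50−70% confluence given 1 h with free β-galactosidase or antibody-enzyme conjugate in PBS with 2% FBS, washed, then exposed 24 h to 2 or 10 μM compound. Lysates (30 μg) run on 10% SDS-PAGE and blotted for AKT and β-actin by ECL. AKT expressed as Akt:β-actin ratio relative to control (100%).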

The subject of test [3] is LS174T. Description: Cytotoxicity against human LS174T cells by MTS assay. Format: functional, cell-based. An outline of the steps:
as §1

The test system of test [4] is LS174T. Description: Induction of Hsp90-mediated AKT degradation in human LS174T cells in absence of HuCC49deltaCH2-beta galactosidase by Western blotting at 2 uM. Format: functional. An outline of the steps:
as §2

In test [5] the test system is LS174T. Description: Induction of Hsp90-mediated AKT degradation in human LS174T cells in presence of HuCC49deltaCH2-beta galactosidase conjugate by Western blotting at 2 uM. Format: functional. An outline of the steps: as §2
Test [6] deals with LS174T. Briefly: Induction of Hsp90-mediated AKT degradation in human LS174T cells in presence of HuCC49deltaCH2-beta galactosidase conjugate by Western blotting at 10 uM. Format: functional. Put shortly:
as §2

For test [7], the system named is LS174T. Description: Induction of Hsp90-mediated AKT degradation in human LS174T cells in absence of HuCC49deltaCH2-beta galactosidase by Western blotting at 10 uM. Format: functional. Put shortly: as §2

Turning to `CO[C@H]1/C=C\C=C(/C)C(=O)NC2=CC(=O)C(NCCO[C@@H]3O[C@H](CO)[C@H](O)[C@H](O)[C@H]3O)=C(C[C@@H](C)C[C@H](OC)[C@H](O)[C@@H](C)/C=C(\C)[C@@H]1OC(N)=O)C2=O`, the pIC50 in the test on LS174T [1] was 5.95; with LS174T [3], under 4.60. In addition, the Activity in the test with LS174T [2] amounted to 70%. Moreover, the result with LS174T [4] was inactive.
For the molecule `COC1=C2C[C@@H](C)C[C@H](OC)[C@H](O)[C@@H](C)/C=C(\C)[C@H](OC(N)=O)[C@@H](OC)/C=C\C=C(/C)C(=O)NC(=CC1=O)C2=O` [GELDANAMYCIN], the pIC50 with LS174T [3] is 6.35.
In the case of `CO[C@H]1/C=C\C=C(/C)C(=O)NC2=CC(=O)C(N)=C(C[C@@H](C)C[C@H](OC)[C@H](O)[C@@H](C)/C=C(\C)[C@@H]1OC(N)=O)C2=O`, the Activity in the test with LS174T [5], with LS174T [6], with LS174T [4] and in the test with LS174T [7] was 70% each time.
